Data from ChEMBL document CHEMBL6078712, “Triterpenoid phthalimides as selective anti-cancer agents targeting mitochondrial apoptosis” (Eur J Med Chem, 2025).
The source made the active and inactive calls. No cut-off for these calls is given here.

Key:
[1] = system: CCRF-CEM; test: Cytotoxicity against human CCRF-CEM cells assessed as inhibition of cell growth incubated for 72 hrs by MTS assay; assay type: functional, cell-based
Outline: (§1)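 MTS assay on eight human cancer lines and two non-tumour fibroblast lines. IC50 is the concentration that inhibits cell growth by 50 %. SD typically up to 15 % of the mean.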

[2] = system: CEM-DNR; test: Cytotoxicity against human CEM-DNR cells assessed as inhibition of cell growth incubated for 72 hrs by MTS assay; assay type: functional, cell-based; outline: as §1
[3] = system: HCT-116; test: Cytotoxicity against human HCT-116 cells assessed as inhibition of cell growth incubated for 72 hrs by MTS assay; assay type: functional, cell-based; details: HCT-116, 72 h; outline: as §1
[4] = system: HCT 116 TP53(-/-); test: Cytotoxicity against human HCT116-p53-null cells assessed as inhibition of cell growth incubated for 72 hrs by MTS assay; assay type: functional, cell-based; outline: as §1
[5] = system: K562; test: Cytotoxicity against human K562 cells assessed as inhibition of cell growth incubated for 72 hrs by MTS assay; assay type: functional, cell-based; details: K562, 72 h; outline: as §1
[6] = Cytotoxicity against human K562-Tax cells assessed as inhibition of cell growth incubated for 72 hrs by MTS assay; assay type: functional, cell-based; outline: as §1
[7] = system: A549; test: Cytotoxicity against human A549 cells assessed as inhibition of cell growth incubated for 72 hrs by MTS assay; assay type: functional, cell-based; details: A549, 72 h; outline: as §1
[8] = system: U2OS; test: Cytotoxicity against human U2OS cells assessed as inhibition of cell growth incubated for 72 hrs by MTS assay; assay type: functional, cell-based; outline: as §1
[9] = Cytotoxicity against human BJ cells assessed as inhibition of cell growth incubated for 72 hrs by MTS assay; assay type: toxicity, cell-based; outline: as §1
[10] = Cytotoxicity against human MRC5 cells assessed as inhibition of cell growth incubated for 72 hrs by MTS assay; assay type: toxicity, cell-based; outline: as §1
[11] = Stability in human plasma assessed as compound remaining at 2 uM incubated for 15 mins by RF-MS analysis; assay type: ADME, cell-free; details: read-out: Stability
Outline: (§2)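 Human plasma stability, plasma protein binding and liver microsome stability, each run in triplicate. Error deviations below 10 %.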

[12] = Stability in human plasma assessed as compound remaining at 2 uM incubated for 30 mins by RF-MS analysis; assay type: ADME, cell-free; details: read-out: Stability; outline: as §2
[13] = Stability in human plasma assessed as compound remaining at 2 uM incubated for 60 mins by RF-MS analysis; assay type: ADME, cell-free; details: read-out: Stability; outline: as §2
[14] = Stability in human plasma assessed as compound remaining at 2 uM incubated for 120 mins by RF-MS analysis; assay type: ADME, cell-free; details: read-out: Stability; outline: as §2
[15] = Plasma protein binding in human assessed as fraction bound at 10 uM incubated for 4 hrs by rapid equilibrium dialysis based RF-MS analysis; assay type: ADME, cell-free; details: read-out: PPB (converted); outline: as §2
[16] = Metabolic stability in human liver microsomes assessed as parent compound remaining at 2 uM incubated for 15 mins in presence of NADPH by RF-MS analysis; assay type: ADME, Microsome; details: read-out: Stability; outline: as §2
[17] = Metabolic stability in human liver microsomes assessed as parent compound remaining at 2 uM incubated for 30 mins in presence of NADPH by RF-MS analysis; assay type: ADME, Microsome; details: read-out: Stability; outline: as §2
[18] = Metabolic stability in human liver microsomes assessed as parent compound remaining at 2 uM incubated for 60 mins in presence of NADPH by RF-MS analysis; assay type: ADME, Microsome; details: read-out: Stability; outline: as §2
[19] = system: CCRF-CEM; test: Induction of apoptosis in human CCRF-CEM cells assessed as viable cells at 1 times IC50 incubated for 24 hrs by Annexin V-FITC and PI staining based flow cytometric analysis (reference value: 97.4 %); assay type: functional
Outline: (§3)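 Washed in Ca2+-containing binding buffer, then stained 15 min at room temperature in the dark with Annexin V-FITC and propidium iodide (PI at half the kit-recommended level). Read at once by flow cytometry with a 488 nm laser, ≥10,000 cells. Debris excluded; quadrants viable, early apoptotic, late apoptotic/necrotic, necrotic. Three independent experiments.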

[20] = system: CCRF-CEM; test: Induction of apoptosis in human CCRF-CEM cells assessed as early apoptotic cells at 1 times IC50 incubated for 24 hrs by Annexin V-FITC and PI staining based flow cytometric analysis (reference value: 2.1 %); assay type: functional; outline: as §3
[21] = system: CCRF-CEM; test: Induction of apoptosis in human CCRF-CEM cells assessed as late apoptotic cells at 1 times IC50 incubated for 24 hrs by Annexin V-FITC and PI staining based flow cytometric analysis (reference value: 0.4 %); assay type: functional; outline: as §3
[22] = system: CCRF-CEM; test: Induction of apoptosis in human CCRF-CEM cells assessed as necrotic cells at 1 times IC50 incubated for 24 hrs by Annexin V-FITC and PI staining based flow cytometric analysis (reference value: 0.4 %); assay type: functional; outline: as §3
[23] = system: CCRF-CEM; test: Induction of apoptosis in human CCRF-CEM cells assessed as viable cells at 5 times IC50 incubated for 24 hrs by Annexin V-FITC and PI staining based flow cytometric analysis (reference value: 97.4 %); assay type: functional; outline: as §3
[24] = system: CCRF-CEM; test: Induction of apoptosis in human CCRF-CEM cells assessed as early apoptotic cells at 5 times IC50 incubated for 24 hrs by Annexin V-FITC and PI staining based flow cytometric analysis (reference value: 2.1 %); assay type: functional; outline: as §3
[25] = system: CCRF-CEM; test: Induction of apoptosis in human CCRF-CEM cells assessed as late apoptotic cells at 5 times IC50 incubated for 24 hrs by Annexin V-FITC and PI staining based flow cytometric analysis (reference value: 0.4 %); assay type: functional; outline: as §3
[26] = system: CCRF-CEM; test: Induction of apoptosis in human CCRF-CEM cells assessed as necrotic cells at 5 times IC50 incubated for 24 hrs by Annexin V-FITC and PI staining based flow cytometric analysis (reference value: 0.4 %); assay type: functional; outline: as §3
[27] = system: Mitochondrial membrane; test: Induction of mitochondrial membrane potential depolarization in human CCRF-CEM cells assessed as fold increase in fluorescence intensity at 5 times IC50 incubated for 24 hrs by JC-1 staining based flow cytometry; assay type: cell membranes
[28] = system: Mitochondrial membrane; test: Induction of mitochondrial membrane potential depolarization in human CCRF-CEM cells assessed as fold increase in fluorescence intensity incubated for 24 hrs by JC-1 staining based flow cytometry; assay type: cell membranes
[29] = system: CCRF-CEM; test: Induction of cell cycle arrest in human CCRF-CEM cells assessed as increase in accumulation of G0/G1 phase at 5 times IC50 incubated for 24 hrs by RNase/PI staining based flow cytometry; assay type: functional
Outline: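 Propidium iodide staining and flow cytometry with a 488 nm laser, ≥10,000 intact cells. Phase proportions compared with untreated cells; SEM of three independent experiments.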

[30] = system: CCRF-CEM; test: Inhibition of DNA synthesis in human CCRF-CEM cells at 1 times IC50 incubated for 24 hrs by BrdU incorporation based flow cytometry; assay type: functional
Outline: (§4)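 Fixed in ice-cold 70 % ethanol, DNA denatured in 2 M HCl for 30 min, neutralised with borax. Stained with anti-BrdU plus FITC secondary, then PI/RNase A for 1 h. Flow cytometry; % BrdU-positive cells.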

[31] = system: CCRF-CEM; test: Inhibition of DNA synthesis in human CCRF-CEM cells at 5 times IC50 incubated for 24 hrs by BrdU incorporation based flow cytometry; assay type: functional; outline: as §4
[32] = system: CCRF-CEM; test: Inhibition of RNA synthesis in human CCRF-CEM cells at 1 times IC50 incubated for 24 hrs by BrU incorporation based flow cytometry; assay type: functional
Outline: (§5)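 Fixed in 1 % paraformaldehyde/0.05 % NP-40 (15 min at room temperature, then 4 °C overnight). Stained with cross-reacting anti-BrdU plus FITC secondary (45 min each), then PI/RNase A. Flow cytometry; % BrU-positive cells.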

[33] = system: CCRF-CEM; test: Inhibition of RNA synthesis in human CCRF-CEM cells at 5 times IC50 incubated for 24 hrs by BrU incorporation based flow cytometry; assay type: functional; outline: as §5
[34] = system: CCRF-CEM; test: Induction of cell cycle arrest in human CCRF-CEM cells assessed as downregulation of total AKT expression at 5 times IC50 incubated for 24 hrs by Western blotting analysis; assay type: functional, cell-based
Outline: (§6)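 30 µg protein per lane on SDS-PAGE, transferred to nitrocellulose, blocked in 5 % BSA/TBS-Tween. Primary antibodies overnight at 4 °C (Akt, P-Akt Ser473, STAT-3, caspase-3, PARP, cyclin D, cyclin A, Bcl-xL, Bak, Bid, Bim), then HRP secondary and ECL detection. GAPDH as loading control.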

[35] = system: CCRF-CEM; test: Induction of cell cycle arrest in human CCRF-CEM cells assessed as downregulation of Cyclin A expression at 5 times IC50 incubated for 24 hrs by Western blotting analysis; assay type: functional, cell-based; outline: as §6
[36] = system: CCRF-CEM; test: Induction of cell cycle arrest in human CCRF-CEM cells assessed as downregulation of total STAT3 expression at 5 times IC50 incubated for 24 hrs by Western blotting analysis; assay type: functional, cell-based; outline: as §6
[37] = system: CCRF-CEM; test: Induction of cell cycle arrest in human CCRF-CEM cells assessed as downregulation of Cyclin D expression at 5 times IC50 incubated for 24 hrs by Western blotting analysis; assay type: functional, cell-based; outline: as §6
[38] = system: CCRF-CEM; test: Induction of apoptosis in human CCRF-CEM cells assessed as downregulation of caspase-3 expression at 5 times IC50 incubated for 24 hrs by Western blotting analysis; assay type: functional, cell-based; outline: as §6
[39] = system: CCRF-CEM; test: Induction of apoptosis in human CCRF-CEM cells assessed as upregulation of BID expression at 1 to 5 times IC50 incubated for 24 hrs by Western blotting analysis; assay type: functional, cell-based; outline: as §6
[40] = system: CCRF-CEM; test: Induction of apoptosis in human CCRF-CEM cells assessed as upregulation of BIM expression at 1 to 5 times IC50 incubated for 24 hrs by Western blotting analysis; assay type: functional, cell-based; outline: as §6
[41] = system: CCRF-CEM; test: Induction of apoptosis in human CCRF-CEM cells assessed as downregulation of BCL-XL expression at 5 times IC50 incubated for 24 hrs by Western blotting analysis; assay type: functional, cell-based; outline: as §6

Structure (SMILES): CC1(C)[C@@H](O)CC[C@]2(C)[C@H]3CC[C@@H]4[C@H]5[C@H](c6cc7c(c(-c8ccccc8)c6)C(=O)N(c6ccc(N)cc6)C7=O)CC[C@]5(C(=O)O)CC[C@@]4(C)[C@]3(C)CC[C@@H]12
- IC50 [1]: 4.09 µM
- IC50 [2]: 6.29 µM
- IC50 [3]: 12 µM
- IC50 [4]: 17.1 µM
- IC50 [5]: 20.9 µM
- IC50 [6]: 4.34 µM
- IC50 [7]: 21 µM
- IC50 [8]: 15.6 µM
- IC50 at 72 h [9]: 40.6 µM
- IC50 at 72 h [10]: 19.4 µM
- remaining at 0.25 h, 2 µM [11]: 106%
- remaining at 0.5 h, 2 µM [12]: 92%
- remaining at 1 h, 2 µM [13]: 93%
- remaining at 2 h, 2 µM [14]: 89%
- fraction unbound at 4 h, 10 µM [15]: 0.37
- remaining at 0.25 h, 2 µM [16]: 100%
- remaining at 0.5 h, 2 µM [17]: 102%
- remaining at 1 h, 2 µM [18]: 97%
- Activity [19]: 92.4%
- Activity [20]: 4.8%
- Activity [21]: 2.8%
- Activity [22]: 0%
- Activity [23]: 87.5%
- Activity [24]: 7.8%
- Activity [25]: 4.7%
- Activity [26]: 0%
- fold change (FC) [27]: > 20
- Activity [28]: Dose-dependent-effect
- Activity [29]: Active
- inhibition (INH) [30]: 30%
- inhibition (INH) [31]: 13.6%
- inhibition (INH) [32]: 24%
- inhibition (INH) [33]: 45.4%
- Activity [34]: Active; Slight Activity Observed
- Activity [35]: Active
- Activity [36]: Active
- Activity [37]: Active
- Activity [38]: Active
- Activity [39]: Active
- Activity [40]: Active
- Activity [41]: Active

Structure (SMILES): CC1(C)[C@@H](O)CC[C@]2(C)[C@H]3CC[C@@H]4[C@H]5[C@H](c6cc7c(c(-c8ccccc8)c6)C(=O)N(c6ccccc6)C7=O)CC[C@]5(C(=O)O)CC[C@@]4(C)[C@]3(C)CC[C@@H]12
- IC50 [1]: 5.18 µM
- IC50 [2]: 20 µM
- IC50 [3]: 29.4 µM
- IC50 [4]: > 50 µM
- IC50 [5]: > 50 µM
- IC50 [6]: 23.1 µM
- IC50 [7]: > 50 µM
- IC50 [8]: 25.9 µM
- IC50 at 72 h [9]: > 50 µM
- IC50 at 72 h [10]: > 50 µM
- remaining at 0.25 h, 2 µM [11]: 96%
- remaining at 0.5 h, 2 µM [12]: 95%
- remaining at 1 h, 2 µM [13]: 100%
- remaining at 2 h, 2 µM [14]: 89%
- fraction unbound at 4 h, 10 µM [15]: 0.231
- remaining at 0.25 h, 2 µM [16]: 92%
- remaining at 0.5 h, 2 µM [17]: 87%
- remaining at 1 h, 2 µM [18]: 79%
- Activity [19]: 90.7%
- Activity [20]: 5.4%
- Activity [21]: 3.9%
- Activity [22]: 0%
- Activity [23]: 90.4%
- Activity [24]: 5.1%
- Activity [25]: 4.5%
- Activity [26]: 0%
- Activity [28]: Dose-dependent-effect
- inhibition (INH) [30]: 35.2%
- inhibition (INH) [31]: 37.8%
- inhibition (INH) [32]: 28.4%
- inhibition (INH) [33]: 16.1%
- Activity [35]: Active
- Activity [39]: Active
- Activity [40]: Active
- Activity [41]: Active
